Compound activity as filed in PubChem.
Only some compounds are listed: those with a hit (about 1.9% of all), similar ones and a draw of the others.
KLK7 zymogen act: proKLK7 (human) activation, primary screen; P49862; activation, % at 7 µM; purified proKLK7, EDANS-DABCYL substrate fluorescence; 100% is mature enzyme control, 0% vehicle; actives 0.9% (n = 370,000); AID 652039;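 active = activation above the mean of all tested compounds plus 3 SD, computed per campaign excluding outliers beyond control limits, cut at about 13% in these data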
Target sequence (P49862 whole entry, looked up): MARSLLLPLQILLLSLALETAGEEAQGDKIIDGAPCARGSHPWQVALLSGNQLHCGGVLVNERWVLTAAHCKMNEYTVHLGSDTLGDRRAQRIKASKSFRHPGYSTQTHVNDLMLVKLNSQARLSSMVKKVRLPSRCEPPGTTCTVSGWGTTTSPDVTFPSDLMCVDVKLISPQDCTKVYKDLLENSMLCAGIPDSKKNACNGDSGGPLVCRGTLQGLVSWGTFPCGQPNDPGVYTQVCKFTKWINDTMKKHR
Rce1 inh: inhibitors of yeast Ras-converting enzyme | yeast membranes, quenched prenylated peptide cleavage fluorescence | Q03530 | actives 0.27% (n = 290,000) | calls only;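 active = fall in fluorescence gain of 50% or more versus controls, with final raw signal at or below 3038400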
Target sequence (Q03530 whole entry, looked up): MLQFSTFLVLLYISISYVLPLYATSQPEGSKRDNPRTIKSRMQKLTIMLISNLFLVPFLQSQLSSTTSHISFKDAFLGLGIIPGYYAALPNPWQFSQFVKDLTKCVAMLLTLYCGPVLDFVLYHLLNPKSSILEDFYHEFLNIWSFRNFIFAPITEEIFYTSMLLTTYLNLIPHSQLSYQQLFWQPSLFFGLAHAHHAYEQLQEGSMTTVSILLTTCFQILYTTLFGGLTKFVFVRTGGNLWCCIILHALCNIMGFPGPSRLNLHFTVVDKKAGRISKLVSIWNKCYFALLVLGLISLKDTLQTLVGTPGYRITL
CR mimetic SO: caloric restriction mimetics inhibiting age-related superoxide in yeast; superoxide response (% of plate mean), % at 10 µM; actives 0.18% (n = 330,000); S. cerevisiae aged cells, superoxide DHE fluorescence; active compounds read low;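 active = superoxide response under a set limit, about three screen SD below normal, cut at about 65% in these data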;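 also: yeast aged for seven days with compound at 30 °C before DHE staining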
MIN6 prolif: MIN6 beta-cell proliferation induction. MIN6 cells proliferation, ATPlite luminescence, 48 h; cells starved in 0.2% serum; 100% = growth in 10% serum. proliferation, % at 10 µM. actives 0.29% (n = 330,000);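 active = compounds whose signal lies at least 3.5 SD above the mean of all wells on their plate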
T cell HTS: T cell immune modulation candidate. 2C CD8+ T cell-vesicle binding, flow cytometry; active compounds read low. response (vesicle binding), % at 7 µM. AID 2052. actives 0.068% (n = 330,000);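 active = response, share of CD8 T cells binding vesicles, and their 90th percentile fluorescence all below set limits, cut at about 80% in these data, passing the limit was not always enough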;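 also: values below 100% mean blocked vesicle binding to the CD8+ T cells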
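Assay system – 2C mouse CD8+ T cells · Also added – QL9-loaded Drosophila micro-vesicles · Timing – Cell–vesicle co-incubation 1.5 h at 37 °C, staining 20 min on ice · Signal – flow cytometry of vesicle-bound cells · Measure – percent CD8+ FL2 mean versus row control · Controls – Peptide-free naked vesicles (low) and QL9 vesicles with 0.7% DMSO vehicle (high)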
V-ATPase pH: alters yeast V-ATPase proton transport. S. cerevisiae, pHLuorin cytosolic pH fluorescence. response, % at 10 µM. actives 0.37% (n = 350,000). AID 504577; in the data active = response mostly above about 7.3%, no sharp cut-off; inactive = mostly below about 5.4%; also: actives read high
Numbers stand for hits; – = inactive; · = not tested or not shown; + = active, no number.

SMILES	KLK7 zymogen act	Rce1 inh	CR mimetic SO	MIN6 prolif	T cell HTS	V-ATPase pH
CC(=O)Nc1ccc(NC(=O)CCNC(=O)c2ccccc2Cl)cc1	–	–	–	–	–	–
COCCNC(=O)C1(C)CCCN(Cc2ccc(C)c3ccccc23)C1 (configuration not stated)	–	·	·	·	·	·
O=C(NNC(=S)NC(=O)c1ccco1)c1ccc(F)cc1	–	–	–	–	50	–
O=C(O)c1ccc2nc(-c3ccccc3)sc2c1	–	–	–	–	–	–
COc1ccc(-c2cc(CNS(=O)(=O)c3ccc(NC(C)=O)cc3)on2)cc1	–	–	–	–	0.0	–
CC(C)CNS(=O)(=O)c1ccc(CCC(=O)NC2CCCCC2)cc1	–	–	–	–	–	–
CC[C@H](C)[C@H]1CNC(=S)N1CC1CCN(CCCCc2ccccc2)CC1	–	·	·	·	·	–
COCCCNc1nc2c(-c3ccc(Cl)cc3)nnn2c2ccccc12	–	–	–	–	–	–
CC(=O)Nc1ccc(S(=O)(=O)NCCC(=O)OCc2csc(CC(=O)Nc3ccccc3C)n2)cc1	–	–	–	–	–	–
COCc1cc(N2CCNC[C@@H]2C)ccc1N1CCS(=O)(=O)CC1	–	·	·	·	·	·
Fc1cccc(Cl)c1C1SCc2nc3ccccc3n21 (configuration not stated)	–	·	·	·	·	·
CCOc1ccc(N=Cc2ccc([N+](=O)[O-])cc2)c(O)c1	18	·	·	·	·	–
O=C(Nc1ccc(O)c(-c2nc3ccccc3s2)c1)c1cccs1	–	–	–	–	–	–
COc1cccc(CN(C(=O)c2ccccc2)C2CCS(=O)(=O)C2)c1 (configuration not stated)	–	–	–	–	–	29
Cc1cccc(C)c1NC(=O)CN(C)C(=O)c1ccc2c(=O)n3c(nc2c1)CCC3	–	·	65	–	–	–
Cc1cc(C)n(C(=O)Cc2cn3ccsc3n2)n1	–	–	–	–	72	–
CCOC(=O)Cc1nc(N2CCN(CCO)CC2)c2c(C)c(C(=O)OCC)sc2n1	–	·	·	·	·	·
C=CCn1c(=O)c2c(nc(-c3ccc(S(=O)(=O)O)cc3)n2C)n(C)c1=O	–	+	–	–	–	–
C=C(C)CSc1cc(C)nc2c(-c3ccccc3)c(C)nn12	–	+	–	–	–	–
CN(C)C(=O)C(Sc1ccc(S(=O)(=O)N2CCCC2)cn1)c1ccccc1 (configuration not stated)	–	·	–	–	–	–
CCCCNc1ccc2c(c1)OC[C@H](C)NS2(=O)=O	–	·	·	·	·	·
C=CCN(C(=O)[C@@H](C)[C@@H](O)c1ccc(C(C)=O)cc1)c1ccccc1	–	·	·	·	·	·
CC(=O)C(C)Oc1ccc2c3c(c(=O)oc2c1)CCCC3 (configuration not stated)	–	+	–	–	–	–
COC(=O)CSc1nc2sc3c(c2c(=O)n1-c1ccc(OC)cc1)CCN(C)C3	–	–	·	–	·	–
O=C(c1cc2cc(F)ccc2[nH]1)N1CCN(Cc2ccc3c(c2)OCO3)CC1	–	–	–	–	–	14
SMILES	KLK7 zymogen act	Rce1 inh	CR mimetic SO	MIN6 prolif	T cell HTS	V-ATPase pH
CC(=O)c1ccccc1NC(=O)COC(=O)CCC1CCCC1	–	·	–	–	–	–
Cc1ccc(-c2nnn(CC(=O)Nc3ccc4nn(-c5ccccc5)nc4c3)n2)o1	–	–	–	–	–	16
COc1ccccc1CCn1cnc(-c2cccc(Cl)c2)c1CC(C)C	–	·	·	·	·	·
CN1CCN(c2ccc(NC(=O)c3cccc(OCc4ccccc4)c3)cc2)CC1	–	–	–	–	–	–
Cc1cc(Cl)ccc1NC(=O)COC(=O)CCNS(=O)(=O)c1ccccc1	–	·	–	–	0.0	–
CC1CCN(Cc2c(O)ccc3c2O/C(=C\c2ccco2)C3=O)CC1	·	–	–	–	–	–
CCCCCCCCN1C(=O)[C@@H](CC(=O)NCC2CCCCC2)C[C@@]2(C(=O)OC)C1=C[C@H](C(C)C)O[C@@H]2C1CC1	–	·	·	·	·	·
COc1ccccc1NC(=O)CSc1nnnn1-c1ccccc1F	–	–	–	–	–	–
CC(C)=CCc1c(O)ccc2c1OC(c1ccc(O)c(O)c1)CC2=O (configuration not stated)	–	–	–	–	–	–
CCc1noc(C)c1C(=O)OCC(=O)c1ccc(NC(C)=O)cc1F	–	·	–	–	–	17
CC(C)CN1C(=O)C[C@]2(C(=O)N(C)c3ccc(NC(=O)C(F)(F)F)cc32)C1c1ccccc1 (some centres not stated)	–	·	·	·	·	·
Cc1nc2c(C(=O)N3CCN(C)CC3)cnn2c(C)c1Cc1ccc(Cl)cc1	–	+	–	–	–	–
CCn1c(SCC(=O)N2CCCc3ccccc32)nc2c(c1=O)SC(C)C2 (configuration not stated)	–	·	–	–	–	16
O=c1[nH]c2ccc(S(=O)(=O)N3CCN(C4CCCCC4)CC3)cc2[nH]c1=O	–	+	–	–	–	–
O=C(N[C@H]1C/C=C\C[C@@H](CC(=O)N(CCO)Cc2ccccc2)C(=O)N2CCC[C@@H]2COC1=O)OCC1c2ccccc2-c2ccccc21	·	·	–	–	0.0	–
CC(C)c1ccc(NC(=O)COc2nncc3ccccc23)cc1	–	+	–	–	–	–
CN1CCN(C(=O)C(=O)c2cn(CC(=O)N3CCCCCC3)c3ccccc23)CC1	–	·	·	·	·	–
C/C(Cn1nc([N+](=O)[O-])cc1C)=N\NC(=O)COc1ccc(Cl)cc1Cl	–	–	55	–	–	–
Cc1ccc(S(=O)(=O)N2CCCCC2)cc1NC(=O)COC(=O)c1ccc2c(c1)OCO2	–	–	–	–	–	18
CCCN(CCC)CCNC(=O)c1cc2c(-c3ccc(Cl)cc3)nn(C)c2s1	–	+	–	–	–	–
O=C1C=CC(=O)N1CCNc1ncc(C(F)(F)F)cc1Cl	–	–	·	–	·	13
Cc1cc(C)nc(SCC(=O)NNC(=O)c2ccccc2C)n1	–	–	65	–	–	–
COc1ccc(NC(=O)N(C)C[C@H]2Oc3ccc(NS(=O)(=O)c4c(C)noc4C)cc3C(=O)N([C@H](C)CO)C[C@@H]2C)cc1	–	·	–	–	–	–
Cc1ccc2c(=O)n3c(nc2c1)C(Cc1ccccc1)NC(=O)c1cc(Cl)ccc1-3 (configuration not stated)	–	·	–	–	0.0	·
